According to ChEMBL document CHEMBL1138325, “Design, synthesis, in vitro, and in vivo characterization of phenylpiperazines and pyridinylpiperazines as potent and selective antagonists of the melanocortin-4 receptor” (J Med Chem, 2007):
One block for each molecule: values may come before it.

What was measured:
Melanocortin receptor 4 [1] = target: T1, Melanocortin receptor 4 (Homo sapiens, UniProt P32245); experiment: Displacement of [125I]NDPMSH from human MC4R expressed in HEK293 cells; type: cell-based
Melanocortin receptor 4 [2] = target: T1, Melanocortin receptor 4; experiment: Antagonist activity at human MC4R expressed in HEK293 cells assessed as inhibition of alpha-MSH-stimulated cAMP production; type: functional, cell-based
[3] = AUC in CD1 mouse at 10 mg/kg, po; type: ADME, organism-based; parameters: dose 10 mg/kg, route oral; details: plasma
Outline: (§1)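 CD-1 mice, three animals, dosed i.v. at 5 mg/kg and by oral gavage at 10 mg/kg. Plasma CL, Vd, t1/2, Cmax, Tmax, oral AUC and F% were derived. Brain concentrations and brain/plasma ratios at 1 and 4 h were taken from the i.v. dosing.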

[4] = Apparent permeability from apical to basolateral side of Caco-2 cells; type: ADME, cell-based; details: human
Outline: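 Caco-2 monolayer permeability, with Papp measured in the apical-to-basolateral direction.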

[5] = Distribution coefficient, log D by shake flask method; type: physicochemical; details: octanol/water
Outline: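 LogD measured by the shake-flask method; described elsewhere in the paper as lipophilicity at pH 7.4.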

[6] = Clearance in Sprague-Dawley rat at 5 mg/kg, iv and 10 mg/kg, po; type: ADME, organism-based; details: in vivo
[7] = Volume of distribution in Sprague-Dawley rat at 5 mg/kg, iv and 10 mg/kg, po; type: ADME, organism-based; details: in vivo
Outline: (§2)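 Sprague–Dawley rats, three animals per route; i.v. dose 5 mg/kg and oral 10 mg/kg. Brain concentrations and brain/plasma ratios taken from the oral dosing at 1 and 4 h post-dose.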

[8] = Half life in Sprague-Dawley rat at 5 mg/kg, iv and 10 mg/kg, po; type: ADME, organism-based; details: in vivo
[9] = Tmax in Sprague-Dawley rat at 5 mg/kg, iv and 10 mg/kg, po; type: ADME, organism-based; details: in vivo; outline: as §2
[10] = Cmax in Sprague-Dawley rat at 10 mg/kg, po; type: ADME, organism-based; parameters: dose 10 mg/kg, route oral; details: in vivo
[11] = AUC in Sprague-Dawley rat at 10 mg/kg, po; type: ADME, organism-based; parameters: dose 10 mg/kg, route oral; details: plasma
[12] = Oral bioavailability in Sprague-Dawley rat at 10 mg/kg, po; type: ADME, organism-based; details: in vivo; outline: as §2
[13] = Drug level in Sprague-Dawley rat brain at 10 mg/kg, po after 1 hr; type: ADME, organism-based; parameters: dose 10 mg/kg, route oral; details: read-out: Drug uptake
[14] = Drug level in Sprague-Dawley rat brain at 10 mg/kg, po after 4 hrs; type: ADME, organism-based; parameters: dose 10 mg/kg, route oral; details: read-out: Drug uptake
[15] = Ratio of drug level in brain to plasma in Sprague-Dawley rat at 10 mg/kg, po after 1 hr; type: ADME, organism-based; parameters: dose 10 mg/kg, route oral; details: brain and plasma, read-out: BPR; outline: as §2
[16] = Ratio of drug level in brain to plasma in Sprague-Dawley rat at 10 mg/kg, po after 4 hrs; type: ADME, organism-based; parameters: dose 10 mg/kg, route oral; details: brain and plasma, read-out: BPR; outline: as §2
[17] = target: T2, Melanocyte-stimulating hormone receptor (Homo sapiens, UniProt Q01726); experiment: Displacement of [125I]NDPMSH from human MC1R expressed in HEK293 cells at 10 uM; type: cell-based
Target sequence in this assay (Q01726 whole entry, looked up): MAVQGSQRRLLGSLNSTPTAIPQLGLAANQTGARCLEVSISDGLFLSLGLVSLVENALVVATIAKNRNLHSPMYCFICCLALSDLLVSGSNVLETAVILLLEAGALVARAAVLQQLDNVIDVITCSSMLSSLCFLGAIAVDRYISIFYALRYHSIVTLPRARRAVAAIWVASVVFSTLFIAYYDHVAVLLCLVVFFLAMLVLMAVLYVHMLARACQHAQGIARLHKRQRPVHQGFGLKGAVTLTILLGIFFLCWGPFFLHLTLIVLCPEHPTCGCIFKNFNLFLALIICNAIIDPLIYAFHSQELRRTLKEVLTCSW

[18] = Cmax in CD1 mouse at 10 mg/kg, po after 6 hrs; type: ADME, organism-based; parameters: dose 10 mg/kg, route oral; details: in vivo; outline: as §1
[19] = Ratio of drug level in brain to plasma in CD1 mouse at 5 mg/kg, iv after 4 hrs; type: ADME, organism-based; parameters: dose 5 mg/kg, route intravenous; details: brain and plasma, read-out: BPR
[20] = target: Growth hormone secretagogue receptor type 1 (Homo sapiens, UniProt Q92847); experiment: Agonist activity at GHSR; type: functional
Melanocortin receptor 3 = Melanocortin receptor 3 (Homo sapiens, UniProt P41968); experiment: Displacement of [125I]NDPMSH from human MC3R expressed in HEK293 cells; type: cell-based
Melanocortin receptor 5 = Melanocortin receptor 5 (Homo sapiens, UniProt P33032); experiment: Displacement of [125I]NDPMSH from human MC5R expressed in HEK293 cells; type: cell-based
[21] = target: T2, Melanocyte-stimulating hormone receptor; experiment: Displacement of [125I]NDPMSH from human MC1R expressed in HEK293 cells; type: cell-based
Target sequence in this assay (Q01726 whole entry): as the sequence (Q01726 whole entry, looked up) above

[22] = Clearance in Sprague-Dawley rat at 2.5 mg/kg, iv and 10 mg/kg, po; type: ADME, organism-based; details: in vivo
Outline: (§3)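 Sprague–Dawley rats, three animals, dosed i.v. at 2.5 mg/kg and orally at 10 mg/kg. CL and t1/2 were derived from the plasma profile.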

[23] = Volume of distribution in Sprague-Dawley rat at 2.5 mg/kg, iv and 10 mg/kg, po; type: ADME, organism-based; details: in vivo
Outline: (§4)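 Sprague–Dawley rats, three animals per route; i.v. given at 2.5 mg/kg and oral at 10 mg/kg; plasma PK parameters calculated from these dosings.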

[24] = Half life in Sprague-Dawley rat at 2.5 mg/kg, iv and 10 mg/kg, po; type: ADME, organism-based; details: in vivo; outline: as §3
[25] = Tmax in Sprague-Dawley rat at 2.5 mg/kg, iv and 10 mg/kg, po; type: ADME, organism-based; details: in vivo; outline: as §4
[26] = Clearance in CD1 mouse at 5 mg/kg, iv; type: ADME, organism-based; parameters: dose 5 mg/kg, route intravenous; details: in vivo; outline: as §1
[27] = Volume of distribution in CD1 mouse at 5 mg/kg, iv; type: ADME, organism-based; parameters: dose 5 mg/kg, route intravenous; details: in vivo
Outline: (§5)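 CD-1 mice, three animals per route; single i.v. dose at 5 mg/kg and oral gavage at 10 mg/kg. Plasma PK parameters derived; brain concentrations and brain/plasma ratios taken from the i.v. dosing at 1 and 4 h.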

[28] = Half life in CD1 mouse at 5 mg/kg, iv; type: ADME, organism-based; parameters: dose 5 mg/kg, route intravenous; details: in vivo; outline: as §1
[29] = Drug level in CD1 mouse brain at 5 mg/kg, iv after 1 hr; type: ADME, organism-based; parameters: dose 5 mg/kg, route intravenous; details: read-out: Drug uptake; outline: as §1
[30] = Ratio of drug level in brain to plasma in CD1 mouse at 5 mg/kg, iv after 1 hr; type: ADME, organism-based; parameters: dose 5 mg/kg, route intravenous; details: brain and plasma, read-out: BPR
[31] = Tmax in CD1 mouse at 10 mg/kg, po; type: ADME, organism-based; parameters: dose 10 mg/kg, route oral; details: in vivo; outline: as §5
[32] = Bioavailability in CD1 mouse at 10 mg/kg, po; type: ADME, organism-based; details: in vivo; outline: as §1
[33] = Drug level in CD1 mouse brain at 5 mg/kg, iv after 4 hrs; type: ADME, organism-based; parameters: dose 5 mg/kg, route intravenous; details: read-out: Drug uptake; outline: as §1

T1 sequence (P32245 whole entry): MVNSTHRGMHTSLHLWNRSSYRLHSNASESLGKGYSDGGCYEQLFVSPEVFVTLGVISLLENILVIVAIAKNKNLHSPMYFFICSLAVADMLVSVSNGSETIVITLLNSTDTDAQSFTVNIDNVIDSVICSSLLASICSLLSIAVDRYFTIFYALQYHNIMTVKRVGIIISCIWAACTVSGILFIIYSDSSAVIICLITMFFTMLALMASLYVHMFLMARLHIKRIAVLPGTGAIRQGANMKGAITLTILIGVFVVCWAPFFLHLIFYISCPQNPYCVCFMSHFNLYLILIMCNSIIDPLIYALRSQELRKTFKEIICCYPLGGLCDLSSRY
Sequence of Melanocortin receptor 3 (P41968 whole entry): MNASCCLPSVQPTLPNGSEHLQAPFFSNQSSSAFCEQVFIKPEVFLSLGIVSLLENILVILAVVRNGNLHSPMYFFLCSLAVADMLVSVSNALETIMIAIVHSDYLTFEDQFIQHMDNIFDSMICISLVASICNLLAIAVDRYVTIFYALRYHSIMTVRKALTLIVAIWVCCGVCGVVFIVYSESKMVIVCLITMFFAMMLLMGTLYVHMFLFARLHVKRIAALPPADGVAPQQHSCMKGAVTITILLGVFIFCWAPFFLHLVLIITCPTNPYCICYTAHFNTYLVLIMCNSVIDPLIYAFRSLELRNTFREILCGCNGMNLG
Sequence of Melanocortin receptor 5 (P33032 whole entry): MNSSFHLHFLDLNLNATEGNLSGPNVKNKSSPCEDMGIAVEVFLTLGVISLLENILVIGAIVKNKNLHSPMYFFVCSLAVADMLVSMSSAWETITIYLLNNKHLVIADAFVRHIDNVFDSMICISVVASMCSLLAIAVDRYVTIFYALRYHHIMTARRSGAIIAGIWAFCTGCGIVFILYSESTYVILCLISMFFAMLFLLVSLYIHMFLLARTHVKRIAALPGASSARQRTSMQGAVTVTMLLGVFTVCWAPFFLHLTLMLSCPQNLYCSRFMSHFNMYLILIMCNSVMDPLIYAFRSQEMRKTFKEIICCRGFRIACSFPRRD
Sequence of Growth hormone secretagogue receptor type 1 (Q92847 whole entry): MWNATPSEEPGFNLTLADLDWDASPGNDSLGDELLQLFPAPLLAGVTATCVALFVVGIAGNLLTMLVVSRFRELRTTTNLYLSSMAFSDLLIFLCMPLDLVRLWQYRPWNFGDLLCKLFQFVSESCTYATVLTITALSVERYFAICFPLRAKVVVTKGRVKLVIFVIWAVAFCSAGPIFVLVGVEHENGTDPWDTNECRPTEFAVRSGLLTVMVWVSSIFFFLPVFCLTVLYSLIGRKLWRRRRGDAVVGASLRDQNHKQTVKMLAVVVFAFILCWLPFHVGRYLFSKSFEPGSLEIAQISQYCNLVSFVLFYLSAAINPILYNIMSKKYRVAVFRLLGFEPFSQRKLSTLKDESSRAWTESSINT

Compound: CC(C)C[C@H](N)c1cc(C(F)(F)F)ccc1N1CCN(C(=O)CCc2ccc(Cl)cc2Cl)CC1
Ki (Melanocortin receptor 4 [1]): 75 nM

Compound: Cc1ccc(N2CCN(C(=O)[C@H](C)Cc3ccc(Cl)cc3)CC2)c([C@@H](N)CC(C)C)c1
IC50 (Melanocortin receptor 4 [2]): 570 nM
AUC [3]: 1760 ng·h/mL
Papp A→B [4]: 1.8 ×10⁻⁶ cm/s

Compound: Cc1ccc(N2CCN(C(=O)[C@@H](Cc3ccc(Cl)cc3Cl)N3CCCC3=O)CC2)c([C@H](CC(C)C)NC(=O)CCN(C)C)c1
logD [5]: 3.9
clearance [6]: 38.7 mL/min/kg
Vd [7]: 8.8 L/kg
half-life [8]: 156 min
Tmax [9]: 4 h
Cmax [10]: 40 ng/mL
AUC [11]: 393 ng·h/mL
bioavailability [12]: 8.7%
concentration at 1 h [13]: 1.5 ng/g
concentration at 4 h [14]: 15 ng/g
Kp at 1 h [15]: 0.2
Kp at 4 h [16]: 0.3

Compound: Cc1ccc([C@H](N)CC(C)C)c(N2CCN(C(=O)[C@H](C)Cc3ccc(Cl)cc3Cl)CC2)n1
Ki (Melanocortin receptor 4 [1]): 44 nM

Compound: CC(C)C[C@H](N)c1cccnc1N1CCN(C(=O)CCc2ccc(Cl)cc2Cl)CC1
Ki (Melanocortin receptor 4 [1]): 890 nM

Compound: Cc1ccc(N2CCN(C(=O)[C@H](C)Cc3ccc(Cl)cc3)CC2)c([C@H](CC(C)C)NC(=O)CCN(C)C)c1
Ki (Melanocortin receptor 3): 2.8 µM
Ki (Melanocortin receptor 4 [1]): 3.7 nM
Ki (Melanocortin receptor 5): 710 nM
IC50 (Melanocortin receptor 4 [2]): 160 nM
Activity [17]: 34%
logD [5]: 2.4
clearance [6]: 15 mL/min/kg
Vd [7]: 4.1 L/kg
half-life [8]: 186 min
Tmax [9]: 5.3 h
Cmax [10]: 196 ng/mL
AUC [11]: 2360 ng·h/mL
bioavailability [12]: 19%
concentration at 1 h [13]: 12 ng/g
concentration at 4 h [14]: 36 ng/g
Kp at 1 h [15]: 0.2
Kp at 4 h [16]: 0.3

More lines, now with the values ahead:

Ki (Melanocortin receptor 4 [1]): 260 nM
Compound: CC(C)C[C@@H](N)c1cccnc1N1CCN(C(=O)CCc2ccc(Cl)cc2Cl)CC1

Activity [17]: 18%
AUC [3]: 687 ng·h/mL
Compound: CC(C)C[C@H](NC(=O)CN)c1cc(C(F)(F)F)ccc1N1CCN(C(=O)CCc2ccc(Cl)cc2Cl)CC1

Ki (Melanocortin receptor 4 [1]): 36 nM
Compound: CC(C)C[C@@H](N)c1cccnc1N1CCN(C(=O)C(C)Cc2ccc(Cl)cc2Cl)CC1 (stereo not given in full)

Cmax [18]: 552 ng/mL
Kp at 4 h [19]: 0.23
Intrinsic activity [20]: 107%
Papp A→B [4]: 2 ×10⁻⁶ cm/s
Compound: CC(C)C[C@H](NCCN)c1cccc(F)c1N1CCN(C(=O)[C@@H](Cc2ccc(Cl)cc2Cl)N2CCCC2=O)CC1

Ki (Melanocortin receptor 3): 3.3 µM
Ki (Melanocortin receptor 4 [1]): 2.5 nM
Ki (Melanocortin receptor 5): 1200 nM
IC50 (Melanocortin receptor 4 [2]): 49 nM
logD [5]: 3.3
Ki [21]: 6.4 µM
clearance [22]: 64.9 mL/min/kg
Vd [23]: 18.6 L/kg
half-life [24]: 198 min
Tmax [25]: 2 h
Cmax [10]: 60 ng/mL
AUC [11]: 517 ng·h/mL
bioavailability [12]: 19.6%
concentration at 1 h [13]: 15 ng/g
concentration at 4 h [14]: 29 ng/g
Kp at 1 h [15]: 0.2
Kp at 4 h [16]: 0.2
Compound: Cc1ccc([C@@H](CC(C)C)NC(=O)CCN(C)C)c(N2CCN(C(=O)[C@H](C)Cc3ccc(Cl)cc3Cl)CC2)n1

logD [5]: 4.5
AUC [3]: 249 ng·h/mL
Compound: COc1cc(Cl)ccc1CC(C)C(=O)N1CCN(c2ccc(C(F)(F)F)cc2[C@@H](N)CC(C)C)CC1 (stereo not given in full)

Ki (Melanocortin receptor 4 [1]): 6 nM
clearance [26]: 37.4 mL/min/kg
Vd [27]: 16.8 L/kg
half-life [28]: 312 min
concentration at 1 h [29]: 35 ng/g
Kp at 1 h [30]: 0.07
Tmax [31]: 30 min
Cmax [18]: 288 ng/mL
AUC [3]: 551 ng·h/mL
bioavailability [32]: 12.6%
concentration at 4 h [33]: 14 ng/g
Kp at 4 h [19]: 0.15
Compound: CC(C)C[C@@H](NC(=O)CN)c1cccnc1N1CCN(C(=O)[C@H](C)Cc2ccc(Cl)cc2Cl)CC1

Ki (Melanocortin receptor 4 [1]): 39 nM
Compound: CC(C)C[C@H](NC(=O)CN)c1cccnc1N1CCN(C(=O)[C@H](C)Cc2ccc(Cl)cc2Cl)CC1
